Experiment [1] deals with Uridine phosphorylase 1 (Mus musculus) (UniProt P52624). The experiment in a line: The compound was tested for inhibition of uridine phosphorylase (UrdPase) from murine liver at 10 uM of concentration.
For experiment [2], the target named is T1, Uridine phosphorylase 1 (Mus musculus, UniProt P52624). The experiment in a line: Inhibition of uridine phosphorylase (UrdPase) from murine liver. The gist of the method:
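Murine liver UrdPase; uridine converted to uracil over 30 min at 37 °C, with enzyme set to give 10% conversion uninhibited. Stopped by 1 min at 100 °C. Uridine and uracil separated by TLC (chloroform:methanol:acetic acid 90:5:5).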

Experiment [3] concerns the target Uridine phosphorylase 1 (Mus musculus) (UniProt P52624). As to the kind of experiment: The compound was tested for inhibition of uridine phosphorylase (UrdPase) from murine liver at 5 uM of concentration.
In experiment [4] the target is T1, Uridine phosphorylase 1. The experiment in a line: The compound was tested for inhibition of uridine phosphorylase (UrdPase) from murine liver Value refers to activity for apparent Ki value.

This note sets out measurements from ChEMBL document CHEMBL1128561, “Inhibition of uridine phosphorylase: synthesis and structure-activity relationships of aryl-substituted 5-benzyluracils and 1-[(2-hydroxyethoxy)methyl]-5-benzyluracils” (J Med Chem, 1995).

The structures appear in SMILES notation.

T1 sequence (P52624 whole entry): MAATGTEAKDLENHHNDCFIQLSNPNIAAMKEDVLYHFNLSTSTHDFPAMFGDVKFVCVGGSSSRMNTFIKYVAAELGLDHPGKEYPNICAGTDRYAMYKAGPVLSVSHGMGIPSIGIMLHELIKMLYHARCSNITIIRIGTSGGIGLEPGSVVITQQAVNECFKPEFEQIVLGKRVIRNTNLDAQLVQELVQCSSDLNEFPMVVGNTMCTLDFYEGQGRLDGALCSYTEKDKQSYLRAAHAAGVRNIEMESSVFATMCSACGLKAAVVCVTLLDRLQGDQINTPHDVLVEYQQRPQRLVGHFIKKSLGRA
Sequence of Uridine phosphorylase 1 (Mus musculus) (P52624 whole entry, looked up): as the sequence (P52624 whole entry) above

Take `Oc1ncc(Cc2ccc(C(F)(F)F)cc2)c(O)n1`: in experiment [1], the inhibition stood at 16%.
At Uridine phosphorylase 1 [2], `CCCOc1cccc(Cc2cn(COCCO)c(=O)[nH]c2=O)c1` yielded a concentration for half-maximal inhibition (IC50) of 0.047 µM. This lies in the double-digit nanomolar range.
`Oc1ncc(Cc2cccc(OCc3ccccc3)c2)c(O)n1`: the inhibition in experiment [3] came out at 15%.
Turning to `O=c1[nH]cc(Cc2ccc([N+](=O)[O-])cc2)c(=O)[nH]1`, the half-maximal inhibitory concentration (IC50) at Uridine phosphorylase 1 [2] was found to be 5.9 µM.
Take `COc1cccc(Cc2cn(COCCO)c(=O)[nH]c2=O)c1`: the Ki at Uridine phosphorylase 1 [4] is 1.86 µM.
For `O=c1[nH]cc(Cc2ccc3c(c2)OCO3)c(=O)[nH]1`, inhibition on Uridine phosphorylase 1 [2] was half-maximal at 13.6 µM (IC50).
Same read-out and setting: then `COc1ccc(Cc2cnc(O)nc2O)cc1`, with 66.5 µM; and `O=c1[nH]cc(Cc2cccc(OCCCC(F)(F)F)c2)c(=O)[nH]1`, with 13 µM.
On Uridine phosphorylase 1 [2], `COc1ccc(Cc2c[nH]c(=O)[nH]c2=O)cc1OC` displayed a half-maximal inhibitory concentration (IC50) of 129 µM.

For orientation: inhibition means how much of the control response was suppressed. Higher therefore signals a strong effect. Broadly, the IC50 is the concentration that gives 50% inhibition. A high value points to weaker potency in that assay.
